{"data": "Assay results pooled from the literature", "target": "Mitogen-activated protein kinase kinase kinase 7 (MAP3K7, Homo sapiens, UniProt O43318)", "Residues used in one study (O43318 1-606)": "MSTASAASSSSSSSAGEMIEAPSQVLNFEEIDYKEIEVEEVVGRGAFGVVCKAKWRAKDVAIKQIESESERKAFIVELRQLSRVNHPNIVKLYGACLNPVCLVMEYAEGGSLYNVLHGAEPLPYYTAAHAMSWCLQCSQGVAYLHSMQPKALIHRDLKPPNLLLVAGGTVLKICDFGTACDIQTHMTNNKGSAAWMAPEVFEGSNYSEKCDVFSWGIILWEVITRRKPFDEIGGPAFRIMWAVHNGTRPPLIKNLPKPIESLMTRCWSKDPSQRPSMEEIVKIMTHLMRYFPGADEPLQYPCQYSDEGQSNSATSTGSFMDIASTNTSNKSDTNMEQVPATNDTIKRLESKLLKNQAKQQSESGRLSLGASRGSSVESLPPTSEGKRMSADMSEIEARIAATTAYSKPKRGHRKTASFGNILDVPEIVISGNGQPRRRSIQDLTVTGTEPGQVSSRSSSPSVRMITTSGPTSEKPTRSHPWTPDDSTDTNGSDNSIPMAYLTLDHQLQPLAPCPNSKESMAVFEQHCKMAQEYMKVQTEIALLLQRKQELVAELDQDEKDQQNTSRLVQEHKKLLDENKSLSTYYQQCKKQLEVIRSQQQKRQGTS", "note": "Lines come from different studies, so protocols differ."}
{"SMILES": "O=c1nc(-c2ccccn2)sc2ccccc12", "observed": "binding", "technique": "competition with immobilised ligand", "concentration": "1 µM", "measurement": "remaining binding", "value": "78%"}
{"SMILES": "COc1cc(Nc2cnc(C#N)c(O[C@H](C)CN(C)C)n2)ncc1-c1cnn(C)c1", "observed": "enzyme activity", "mode": "inhibitor", "technique": "radiometric", "concentration": "10 µM", "measurement": "remaining activity", "value": "53%"}
{"SMILES": "CCN(CC)CCNC(=O)c1c(C)[nH]c(/C=C2\\C(=O)Nc3ccc(F)cc32)c1C", "observed": "enzyme activity", "mode": "inhibitor", "concentration": "0.3 µM", "measurement": "inhibition", "value": "52%"}
{"SMILES": "CN(c1ccnc(CNc2nc(Nc3ccc4c(c3)CC(=O)N4)ncc2C(F)(F)F)n1)S(C)(=O)=O", "observed": "cell-free assay", "technique": "competition with immobilised ligand", "concentration": "1 µM", "measurement": "remaining binding", "value": "48%"}
{"SMILES": "COc1cc2ncnc(Nc3ccc(F)c(Cl)c3)c2cc1OCCCN1CCOCC1", "observed": "cell-free assay", "concentration": "0.5 µM", "measurement": "remaining signal", "value": "91.3%"}
{"SMILES": "CCCOc1ccc(OC)c(F)c1C(=O)c1ccc(C(=O)N[C@@H]2CNC[C@H]2NC(=O)c2ccc3[nH]ncc3c2)cc1", "observed": "enzyme activity", "mode": "inhibitor", "concentration": "10 µM", "measurement": "remaining activity", "value": "106%"}
{"SMILES": "Oc1cccc(-c2nc(N3CCOCC3)c3oc4ncccc4c3n2)c1", "observed": "enzyme activity", "mode": "inhibitor", "concentration": "10 µM", "measurement": "remaining activity", "value": "79%"}
{"SMILES": "CS(=O)(=O)N1CCCC(NC(=O)[C@H](CCC2CCCCC2)NC(=O)c2ccc(CNC(=O)c3cnc4ccccn34)cc2)C1 (stereo partly drawn)", "observed": "cell-free assay", "technique": "competition with immobilised ligand", "concentration": "0.1 µM", "measurement": "remaining binding", "value": "94%"}
{"SMILES": "CS(=O)(=O)CCNCc1ccc(-c2ccc3ncnc(Nc4ccc(OCc5cccc(F)c5)c(Cl)c4)c3c2)o1", "observed": "cell-free assay", "concentration": "0.5 µM", "measurement": "remaining signal", "value": "89%"}
{"SMILES": "CC1=C(C#N)C(c2ccc3c(c2)c(NC(=O)c2ccccc2C)nn3C)C(C#N)=C(C)N1", "observed": "cell-free assay", "technique": "competition with immobilised ligand", "concentration": "1 µM", "measurement": "remaining binding", "value": "74%"}
{"SMILES": "Nc1ncnc2occ(-c3ccc(NC(=O)Nc4cc(C(F)(F)F)ccc4F)cc3)c12", "observed": "cell-free assay", "mode": "inhibitor", "concentration": "20 µM", "measurement": "remaining signal", "value": "3.7%"}
{"SMILES": "FC(F)(F)Oc1cccc(-c2cnc3ccc(-c4ccncc4)nn23)c1", "observed": "enzyme activity", "mode": "inhibitor", "technique": "radiometric", "concentration": "1 µM", "measurement": "activity vs control", "value": "58%"}
{"SMILES": "COc1cccc2c(NCc3ccccc3)nc(-n3c(N)nc4ccccc43)nc12", "observed": "target engagement in cells", "mode": "inhibitor", "technique": "chemoproteomics", "concentration": "20 mM", "measurement": "inhibition", "value": "-6.3%"}
{"SMILES": "N[C@@H]1CCN(c2nccc(-c3cnn4ncccc34)n2)C1", "observed": "binding", "concentration": "1 µM", "measurement": "remaining binding", "value": "91%"}
{"SMILES": "COc1cc(Cl)c(C(=O)N[C@@H](CN[C@H]2CC[C@@H](N)CC2)Cc2ccc(C#N)cc2)cc1-c1ccc(CN[C@H](C)c2ccc(C)cc2)o1", "observed": "enzyme activity", "mode": "inhibitor", "concentration": "1 µM", "measurement": "remaining activity", "value": "96%"}
{"SMILES": "Cc1cc(NC(=O)c2cccc3cc(-c4cccc5[nH]nc(N)c45)ccc23)ccc1F", "observed": "enzyme activity", "mode": "inhibitor", "concentration": "0.1 µM", "measurement": "activity vs control", "value": "100%"}
{"SMILES": "Cc1nc(C2CCN(C(=O)c3ccc(OC(F)(F)F)cc3N)CC2)c2ncc(N3CCN(C)CC3)cc2n1", "observed": "cell-free assay", "technique": "competition with immobilised ligand", "concentration": "1 µM", "measurement": "remaining binding", "value": "100%"}
{"SMILES": "Cc1sc(C(=O)NC2COC2)cc1-n1cc(NC(=O)Nc2c(F)cccc2Cl)cn1", "observed": "enzyme activity", "mode": "inhibitor", "concentration": "10 µM", "measurement": "remaining activity", "value": "98.4%"}
